Data on 20 molecules can be found in PubChem BioAssay AID588478 (ICCB-Longwood Screening Facility, Harvard Medical School, 2011).

Hit rate of the full screen: of about 330,000 compounds, about 1,100 (0.33%) were called active. The sample holds actives, similar compounds and a random draw of the others, so the mix is not that of the screen. A number with no mark means an inactive call.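 How the source made its calls: active means mean inhibition over replicate wells above about 20% (limit read from the data); inactive means the rest.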

Sequence of Ubiquitin carboxyl-terminal hydrolase isozyme L5 (Homo sapiens) (Q9Y5K5 whole entry, looked up): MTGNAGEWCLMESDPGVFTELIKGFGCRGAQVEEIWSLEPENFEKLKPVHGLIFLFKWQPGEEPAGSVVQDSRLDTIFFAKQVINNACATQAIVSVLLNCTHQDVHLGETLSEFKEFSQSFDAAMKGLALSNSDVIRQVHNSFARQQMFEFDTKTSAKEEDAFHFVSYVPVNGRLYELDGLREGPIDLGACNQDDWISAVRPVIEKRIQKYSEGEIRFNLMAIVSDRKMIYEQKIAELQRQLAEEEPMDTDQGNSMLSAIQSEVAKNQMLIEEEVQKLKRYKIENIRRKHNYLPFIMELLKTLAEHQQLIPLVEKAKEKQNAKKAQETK

In this assay the target is Ubiquitin carboxyl-terminal hydrolase isozyme L5 (Homo sapiens) (UniProt Q9Y5K5). Kind of assay: proteasome-bound UCH37 DUB activity blockers – biochemical, Ub-AMC cleavage, fluorescence, primary screen (AID 588478).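 Further: 0% = compound-free wells with enzyme and 100% = wells lacking proteasome.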 Particulars: purified proteasome/UCH37, Ub-AMC cleavage fluorescence; hits give high values; concentration not given here. In outline:
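Material: Human UCH37 enzyme supplied as purified proteasome complex | Schedule: 30 min preincubation with enzyme, 25 min cleavage at room temperature | Detection: AMC fluorescence 355/460 nm | Measure: % inhibition of Ub-AMC cleavage fluorescence | Controls: Wells without proteasome as full block, compound-free enzyme plus substrate as uninhibited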
By inhibition is commonly meant the drop in the measured response relative to a control, in per cent. Take `CCCCCCCCCCCCn1ccc(=N)cc1`: the inhibition was 29.5% (active).
For `O=C(CN1CCN(S(=O)(=O)c2cccc(Cl)c2)CC1)N1CCCCC1`, the inhibition was 5.51%.
As for `COc1cccc(N2C(=O)NC(=O)/C(=C\c3ccc([N+](=O)[O-])s3)C2=O)c1`, the inhibition is 11.5%.
Regarding `CN1CCN(N=Cc2c[nH]c3ccccc23)CC1`, the inhibition was 3.94%.
In the case of `CCC(C)n1c(O)c(/C=N/Nc2nc3c(c(=O)n(C)c(=O)n3C)n2C)c(=O)[nH]c1=S` (stereo not given) it was 21.4% (active); in that of `Cc1ccccc1/C=C\c1nc(O)c([N+](=O)[O-])c(=O)[nH]1`, 11.3%; in that of `Brc1ccc2[nH]cc(C=NN3CCCCC3)c2c1`, 1.15%.
Regarding `C#C[C@]1(O)CCC2C3CCC4=CC(=NOCC(=O)NC(C)C(=O)NC(CCSC)C(=O)O)CC[C@]4(C)C3CC[C@@]21C` (stereo not given in full), the inhibition was -1.31%.
In the case of `COc1cccc(C(=O)N2C[C@H]3C[C@@H](C2)c2cccc(=O)n2C3)c1` it was 2.34%.
Take `C=CCN1CC[C@]23c4c5ccc(O)c4O[C@H]2C(=NNC(=O)c2ccccc2)CC[C@@]3(O)[C@H]1C5`: the inhibition was 4.43%.
With `COc1ccc(N2C(=O)/C(=C/c3ccco3)C(=O)NC2=S)cc1`, the inhibition was 31.7% (active).
In the case of `COc1ccc(C=NN=C(N)N[N+](=O)[O-])c(OC)c1`, the inhibition was 18.6%.
As for `CC1=CC(=Cc2sc3ccccc3[n+]2C)C=C(C)O1`, the inhibition is 20.3% (active).
Turning to `COC(=O)[C@H](Cc1ccccc1)NC(=O)Nc1ccc(S(N)(=O)=O)cc1`, the inhibition was 2.98%.
For `CNC(=O)Nc1ccc(C(=O)NN=CC23CC[C@@H](O)CC2(O)CC[C@@H]2[C@@H]3CCC3(C)C(C4=CC(=O)OC4)CCC23O)cc1` (stereo not given in full), the inhibition was 3.8%.
`O=C1NC(=O)N(c2ccccc2)C(=O)/C1=C/c1ccc([N+](=O)[O-])s1`: the inhibition was 5.15%.
`Nc1nonc1C(=O)NN=Cc1ccc([N+](=O)[O-])o1`: the inhibition is 13.2%.
Turning to `COc1cc(C(=O)NC2CCN(Cc3ccccc3)CC2)cc(Cl)c1OC(C)C`, the inhibition is 4.45%.
For `Oc1ccc(C=NNP(=S)(c2ccccc2)c2ccccc2)cc1O`, the inhibition was 2.56%.
To `CC12CCC3C(CCC4CC(=NO)CCC43C)C1CCC2O` (stereo not given) belongs 2.36%.
